HIF act: HIF pathway transcriptional activation; U2OS HRE-luciferase reporter, luminescence; normalized: DMSO 0%, desferrioxamine 100%; activation, % at 7.5 µM (by protocol); actives 0.32% (n = 300,000); AID 1910;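 active = mean activation of at least 10% of the iron chelator positive control signal, with at least half of replicates also reaching 10%; inconclusive = mean and replicate majority disagree about reaching 10%; inactive = mean and most replicates under 10%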
T cruzi repl: blocks replication of Trypanosoma cruzi; AID 1885; inhibition, % (concentration not given with the values); T. cruzi beta-gal in NIH3T3, luminescence, 90 h; actives 1.4% (n = 300,000);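 active = mean inhibition across valid replicates above about 55%, limit read from the data; inconclusive = mean below that limit but half or more replicates reach it; inactive = mean below it, under half of replicates reach it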;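 also: signal also drops with host cell toxicity which is not excluded here; 0% = plate median of DMSO wells and 100% = zero luminescence signal; higher percent means less beta-gal luminescence so fewer parasites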
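System: mouse NIH/3T3 fibroblasts infected with β-gal-expressing T. cruzi Tulahuen C4 / Input: NIH/3T3 cells, 5,000 per well / Buffer or medium: Low-serum DMEM with 2% FBS / Probe or stimulus: 5000 reporter trypomastigotes per well / Schedule: ≥90 h infection period, 3 h prior cell attachment / Measured by: GalScreen luminescence, 60 min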
ARNT-TACC3 inh: ARNT/TACC3 interaction disruption | AlphaScreen His-ARNT PAS-B/GST-TACC3 binding, luminescence; TACC3 fragment carries E629A point mutation | inhibition, % at 9.99 µM | actives 0.66% (n = 390,000);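 active = mean inhibition of replicates at least 50% and at least half of replicates each reaching 50%; inconclusive = half or more replicates reach 50% but mean below 50%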;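 also: 0% = complete ARNT plus TACC3 wells and 100% = ARNT alone without TACC3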
AI-2 QS mod: Vibrio harveyi AI-2 quorum sensing modulation; actives 0.4% (n = 300,000); activity change, % at 7.5 µM; Vibrio harveyi JMH597 AI-2 luminescence/OD600 ratio, 9 h; hits give low values; strain lacks LuxN and CqsS sensors; 0 = neutral-control median; AID 2094; in the data active = activity change below about -75%, passing the limit was not always enough; inconclusive = no clear call, values can overlap the other calls;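 also: luminescence divided by OD600 gain over 9 h not by final OD600 alone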
An asterisk follows results filed as active; ? = inconclusive; · = no result given. Rows were chosen to be rich in hits. Some 2% of all compounds tested hit in one or more screens of this group.

SMILES	HIF act	T cruzi repl	ARNT-TACC3 inh	AI-2 QS mod
Fc1ccc(N/N=C/c2ccc(N3CCOCC3)cc2)c(F)c1	4	65*	-2	11
COc1ccc(NC(=O)Cn2nnc(-c3ccccc3N)n2)cc1OC	·	2	-3	9
C[C@@H]1CN([C@@H](C)CO)C(=O)c2cc(N(C)C)ccc2O[C@@H](C)CCCCO[C@H]1CN(C)C(=O)C1CCCCC1	·	·	13	·
COc1ccc(-c2c([C@H]3[C@@H]4C=CCC[C@@]4(C)C(=O)N3Cc3ccccc3)ccc3ccccc23)cc1OC	0	30	-4	12
COc1ccc(-c2cc(C3CCN(Cc4cccc(C(F)(F)F)c4)CC3)[nH]n2)cc1	0	62*	·	23
COC(=O)C(Cc1cnc(Cl)s1)(C(=O)OC)c1ccc([N+](=O)[O-])cc1[N+](=O)[O-]	-2	57*	7	-4
O=C(N/N=C/c1ccco1)C1CC1	0	-16	-3	21
CN1CCN(C(=O)c2cnn3c(C(F)(F)F)cc(-c4cccs4)nc23)CC1	3	3	1	6
C/C=C/c1ccc2c(c1)O[C@@H](CN(C)C(=O)c1ccccc1F)[C@@H](C)CN([C@H](C)CO)S2(=O)=O	·	·	-2	·
Fc1ccc(NC(=S)NC2CCN(Cc3ccccc3)CC2)cc1	·	·	2	-15
C[C@H](CO)N1C[C@H](C)[C@H](CN(C)C)Oc2ccc(NC(=O)c3ccncc3)cc2C1=O	·	·	-9	·
O=C(C[C@H]1CC[C@@H]2[C@H](COC[C@H](O)CN2Cc2ccccc2)O1)N1CCOCC1	·	·	9	·
Cc1ccc(NC(=O)Cc2sc(C)nc2-c2ccc(C)cc2)cc1	1	-8	-2	2
COc1ccc(-c2nc(CN3CCN(Cc4cccc(Cl)c4)CC3)c(C)o2)cc1	0	56*	10	1
O=C(C[C@@H]1C=C[C@H](NC(=O)Nc2cc(F)ccc2F)[C@@H](CO)O1)NCc1ccc2c(c1)OCO2	·	·	5	·
CN1CCN(Cc2ccc(Sc3ccc(Cl)cc3)c([N+](=O)[O-])c2)CC1	-2	66*	12	0
COc1ccc2ccccc2c1/C=N\NC(=O)c1cccnc1	0	-5	·	19
Cn1cc(C(=O)N/N=C/c2c(O)ccc3ccccc23)ccc1=O	88*	37	9	4
Cc1ccc(C(=O)N/N=C/c2c(O)ccc3ccccc23)cn1	37*	67*	-6	-19
CCCC(C)NC(=O)c1ccc2[nH]c3c(c2c1)CC(C)CC3 (centres undefined)	·	·	-5	·
CCN1CCN(C(=O)c2cnn3c(C(F)F)cc(-c4ccc(C)cc4)nc23)CC1	0	12	0	23
COCC#Cc1ccc2c(c1)O[C@H](CN(C)C(=O)Nc1ccccc1F)[C@H](C)CN([C@@H](C)CO)S2(=O)=O	·	·	29	·
COC(=O)c1sc2ccccc2c1NC(=O)c1ccc(S(=O)(=O)N2CCCC(C)C2)cc1 (centres undefined)	0	24	-8	16
O=C(NCC1CCCO1)c1ccc([N+](=O)[O-])s1 (centres undefined)	0	67*	-6	94
C[C@@H]1CCCCO[C@@H](CN(C)C(=O)Nc2ccccc2)[C@H](C)CN([C@@H](C)CO)C(=O)c2cc(NC(=O)NC3CCCCC3)ccc2O1	·	·	-6	·
SMILES	HIF act	T cruzi repl	ARNT-TACC3 inh	AI-2 QS mod
O=C(CSc1cccc2cccnc12)Nc1ccccc1F	1	9	59*	20
CCNC(=O)C[C@H]1CC[C@H]2[C@H](COc3ccc(NC(=O)c4cscn4)cc3C(=O)N2C)O1	·	·	4	·
Cn1c(-c2ccccc2)cnc1N	4	2	58*	17
COc1ccc(CC2(CO)CCN(Cc3ccc(NC(C)=O)cc3)CC2)cc1	0	5	17	21
O=C(NCc1ccccc1Cl)c1cccc(NC(=O)c2ccccc2)c1	1	9	-24	35
CC(C)c1ccc(N=c2c([N+](=O)[O-])nn(-c3ccc4c(c3)OCCO4)n2O)cc1	0	53	2	29
CCC(=O)N1[C@@H]2c3cccc(=O)n3C[C@H]1[C@H](CO)[C@H]2C(=O)NC1CCC1	·	·	-7	·
Cc1ccc2c(CN3CCN(CCO)CC3)cc(=O)oc2c1C	0	55*	6	-13
C[C@@H]1CN([C@@H](C)CO)C(=O)c2cc(NC(=O)CCC(F)(F)F)ccc2O[C@H]1CN(C)CC1CCCCC1	·	·	-1	·
NCCc1c(-c2ccccc2)n(-c2ccccc2)c2ccccc12	-2	64*	·	5
Cc1ccc2nc(-c3ccc(O)c(O)c3)cn2c1	29*	-43	7	10
CC(=NNC(=S)Nc1cccc(Cl)c1)c1ccccn1	·	·	60*	·
COc1cc(/C=N/Nc2nc(Nc3ccc(C)cc3)nc(-n3nc(C)cc3C)n2)cc(OC)c1OC	-1	58*	0	29
C/C(=N\NC(=O)c1cc(-c2ccc(C)s2)nc2ccccc12)c1cccnc1	1	18	3	19
CCOc1ccccc1CN1CCCC(CNC(=O)Cc2ccc(OC)cc2)C1 (centres undefined)	1	59*	5	-6
CC1=NN(C(N)=S)C(=O)C1N=Nc1ccccc1O (centres undefined)	-19	3	76*	-9
C[C@H]1CN([C@@H](C)CO)C(=O)c2cc(NC(=O)Nc3ccc(F)cc3)ccc2O[C@H]1CN(C)S(=O)(=O)c1ccc(Cl)cc1	·	·	2	·
Cc1cc(/C=N/NC(N)=S)c(O)c(/C=N/NC(N)=S)c1	0	1	66*	-1
Cc1ccc(/C=N\Nc2nc3ccc(Cl)cc3[nH]2)o1	13*	21	·	13
Cc1ccc2c(CN3CCN(Cc4ccccc4)CC3)cc(=O)oc2c1C	1	57*	-4	2
NC(=S)N/N=C/c1ccc2ccccc2c1	2	58*	-5	-48
COc1cc([N+](=O)[O-])c(N2CCOCC2)c([N+](=O)[O-])c1OC	0	75*	-3	16
CCN(CC)S(=O)(=O)c1cccc(-c2nnc(SCCCC(=O)c3ccc(F)cc3)o2)c1	-1	60*	-1	18
COc1ccc(N2CC(C(=O)NCc3ccccc3)CC2=O)cc1 (centres undefined)	0	1	-2	4
CCOC(=O)/C(=N\Nc1cccc(Cl)c1)Sc1nnc(-c2ccc(OC)cc2)n1C	0	4	46*	9

Screening data: PubChem, Broad Institute
